Screening data from PubChem BioAssay.
ARFGAP1 inhibitor = rat ARFGAP1 inhibition | inhibition, % at 16.5 µM | Q62848 | Arfgap1-stimulated ARF1 GTP hydrolysis, GDP FP detection | actives 0.26% (n = 360,000);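 active = inhibition above a per-plate limit, mean inhibition of low control wells plus 3 SD, cut at about 25% in these data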;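 also: 0% = DMSO wells with enzyme and 100% = wells lacking Arfgap1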
Target sequence (Q62848 1-136 limits assumed): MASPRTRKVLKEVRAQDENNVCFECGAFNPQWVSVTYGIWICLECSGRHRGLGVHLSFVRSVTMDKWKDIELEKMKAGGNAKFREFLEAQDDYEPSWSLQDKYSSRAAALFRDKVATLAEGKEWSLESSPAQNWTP
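Material: rat Arfgap1 GAP domain (His6, aa 1-136), purified enzyme. Also added: human ARF1(Δ1-17)-GTP substrate. Compound dosing: 16.5 µM single point, 1.26% DMSO. Timing: enzyme reaction 120 min at 25 °C after 20 min preincubation. Signal: GDP detection by fluorescence polarization. Read-out basis: percent inhibition of GAP-stimulated GDP formation, scaled between DMSO and no-Arfgap1 medians.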
IMP-1 inhibitor = blocks Pseudomonas aeruginosa IMP-1 metallo-beta-lactamase | purified IMP-1, nitrocefin hydrolysis, epi-absorbance fluorescence | actives 0.45% (n = 290,000) | inhibition, % at 5.6 µM;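 active = inhibition above the mean plus 3 SD of all compounds in the same screening run, cut at about 4.5% in these data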;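 also: 0% = IMP-1 with DMSO and 100% = DMSO wells lacking enzyme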
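System – purified recombinant IMP-1 beta-lactamase · Input – IMP-1 dispensed at 0.2 nM · Timing – 15 min preincubation plus 25 min reaction at 25 °C · Signal – Epi-absorbance fluorescence, 480 nm excitation, 530 nm emission · Measure – percent IMP-1 inhibition derived from blank-referenced optical density · Controls – Enzyme-plus-DMSO low control, enzyme-free DMSO high control · Replication – singlicate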
ASAP1 GAP inh = inhibitors of human ASAP1 ArfGAP activity | Q9ULH1 | ASAP1-stimulated ARF1 GTP hydrolysis, GDP FP detection | inhibition, % at 16.5 µM | actives 0.19% (n = 360,000); in the data active = inhibition above about 25%;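 also: 0% = vehicle with enzyme and substrate and 100% = no enzyme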
VIM-2 inhibitor = blocks Pseudomonas aeruginosa VIM-2 metallo-beta-lactamase; inhibition, % at 5.6 µM; purified VIM-2, nitrocefin hydrolysis, epi-absorbance fluorescence; AID 1527; actives 0.89% (n = 290,000);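 active = inhibition above the mean of all tested compounds plus 3 SD, cutoff set per screening run, cut at about 7.5% in these data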;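 also: red hydrolysis product quenches plate fluorescence so inhibitors raise well fluorescence; 0% = enzyme with DMSO and 100% = DMSO without enzyme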
PHOSPHO1 block = PHOSPHO1 (human) inhibition. AID 1565. recombinant PHOSPHO1, absorbance phosphatase assay. actives 1.1% (n = 290,000). inhibition, % at 13.3 µM; in the data active = inhibition above about 60%
Target sequence (Q8TCT1 whole entry, looked up): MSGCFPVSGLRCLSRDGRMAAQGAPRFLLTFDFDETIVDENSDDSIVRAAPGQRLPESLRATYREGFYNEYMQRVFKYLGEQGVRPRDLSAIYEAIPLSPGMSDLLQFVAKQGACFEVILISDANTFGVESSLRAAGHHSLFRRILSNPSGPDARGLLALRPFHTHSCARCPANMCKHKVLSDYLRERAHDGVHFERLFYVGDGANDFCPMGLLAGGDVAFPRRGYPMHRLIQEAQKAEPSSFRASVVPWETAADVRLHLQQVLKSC
Calb FLC = affects C. albicans growth with fluconazole; C. albicans CaCi-2 + fluconazole, Alamar Blue growth, 48 h; growth inhibition, % (no concentration beside the values); actives 0.57% (n = 300,000);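 active = growth inhibition above about 58% in most replicates, limit read from the data, passing the limit was not always enough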;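 also: all wells also contain fluconazole at 8 µg/ml as a sub-toxic cotreatment; 0% = median of DMSO wells and 100% = median of geldanamycin control wells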
Starred values were filed as active, the others as inactive; ! = not active in a repeat. An excerpt weighted towards active compounds, which were near 2.6% of everything screened.

CC1(C)Cc2c(sc3nc(NCCN4CCOCC4)n4ncnc4c23)CO1 was read as ARFGAP1 inhibitor -6, IMP-1 inhibitor 16*, ASAP1 GAP inh 10, VIM-2 inhibitor 7, PHOSPHO1 block -21 and Calb FLC -4.
Screening O=C(NCc1n[nH]c(=S)n1-c1ccc(F)cc1)c1ccc(S(=O)(=O)N2CCCC2)cc1 returned ARFGAP1 inhibitor 7, IMP-1 inhibitor 3, ASAP1 GAP inh 6, VIM-2 inhibitor -1, PHOSPHO1 block 96* and Calb FLC 1.
Screening CCCCCC(=O)Nc1nc(C)c(-c2csc(Nc3ccc(Cl)cc3)n2)s1 returned ARFGAP1 inhibitor 18, IMP-1 inhibitor -2, ASAP1 GAP inh 23, VIM-2 inhibitor -3, PHOSPHO1 block -143 and Calb FLC -5.
For CCOC(=O)c1c(C)[nH]c(C)c1S(=O)(=O)NC1CCN(C(=O)OCC)CC1 the results were ARFGAP1 inhibitor 15, IMP-1 inhibitor -2, ASAP1 GAP inh 7, VIM-2 inhibitor -6, PHOSPHO1 block 44 and Calb FLC -5.
`C=CCOc1ccc(/C=C2\SC(=S)N(NS(=O)(=O)c3ccc(C)cc3)C2=O)cc1` gave ARFGAP1 inhibitor -5, IMP-1 inhibitor -4, ASAP1 GAP inh -1, VIM-2 inhibitor -6, PHOSPHO1 block 20 and Calb FLC 88*.
N#CC1=C2SCN(c3ccccc3)CN2C(=O)CC1c1c(Cl)cccc1Cl (stereo unspecified) was read as ARFGAP1 inhibitor -6, IMP-1 inhibitor -4, ASAP1 GAP inh 1, VIM-2 inhibitor 46*, PHOSPHO1 block 92* and Calb FLC 3.
For Fc1ccc(CSc2ccc3nnc(-c4ccccn4)n3n2)cc1 the results were ARFGAP1 inhibitor 0, IMP-1 inhibitor -5, ASAP1 GAP inh -6, VIM-2 inhibitor 9.3*, PHOSPHO1 block 53 and Calb FLC -19.
Screening Cc1ccc(C)c2[nH]c(=O)c(C(c3nnnn3C3CCCC3)N3CCOCC3)cc12 (stereo unspecified) returned ARFGAP1 inhibitor 2, IMP-1 inhibitor -1, ASAP1 GAP inh 6, VIM-2 inhibitor -3, PHOSPHO1 block -16 and Calb FLC -1.
CCc1ccc2c(c1)C(c1cccs1)=NNC(c1cccnc1)=N2 was read as ARFGAP1 inhibitor -7, IMP-1 inhibitor -3, ASAP1 GAP inh -20, VIM-2 inhibitor 0, PHOSPHO1 block 21 and Calb FLC 15.
For O=C(NCc1ccc(F)cc1)c1cc(C2CCCCN2C(=O)c2ccc(Cl)cc2)on1 (stereo unspecified) the results were ARFGAP1 inhibitor 6 and ASAP1 GAP inh 2.
Screening CCOC(=O)C(=CNc1cc(Cl)c(-c2ccco2)c(Cl)c1)C(=O)OCC returned ARFGAP1 inhibitor 3, IMP-1 inhibitor 6.1*, ASAP1 GAP inh -1, VIM-2 inhibitor 0, PHOSPHO1 block 20 and Calb FLC -1.
For CCOc1ccc2nc(NC(=S)N(C)C)sc2c1 the results were ARFGAP1 inhibitor -2, IMP-1 inhibitor -4, ASAP1 GAP inh 7, VIM-2 inhibitor -5, PHOSPHO1 block 91* and Calb FLC 104*.
For Cc1cc(NC(=O)Cc2cccs2)no1 the results were ARFGAP1 inhibitor 0, IMP-1 inhibitor 6.8*, ASAP1 GAP inh 6, VIM-2 inhibitor -3 and PHOSPHO1 block 14.
`COC(=O)c1cn(CC(C)n2c(=O)c3ccccc3n2Cc2cc(C(C)C)no2)nn1` (stereo unspecified) gave ARFGAP1 inhibitor 11 and ASAP1 GAP inh 2.
`COc1ccc(CCNC(=O)c2ccccc2NC(=O)C2=C(C)OCCS2)c(OC)c1` gave ARFGAP1 inhibitor -7, IMP-1 inhibitor -3, ASAP1 GAP inh -12, VIM-2 inhibitor -2, PHOSPHO1 block 24 and Calb FLC -10.
`CCN1c2ccccc2N(C)C1(C)c1ccccc1` (stereo unspecified) gave IMP-1 inhibitor -2, VIM-2 inhibitor -1 and PHOSPHO1 block -11.
`CCOC(=O)c1c(C)[nH]c2cc(Br)c(O)cc12` gave ARFGAP1 inhibitor -7, IMP-1 inhibitor -3, ASAP1 GAP inh 7, VIM-2 inhibitor -2, PHOSPHO1 block -23 and Calb FLC 30.
Screening Cc1cc(C)n2nc(C(=O)OCC(=O)NC3CCS(=O)(=O)C3)nc2n1 (stereo unspecified) returned ARFGAP1 inhibitor 5 and ASAP1 GAP inh 5.
`Cc1ccc(CSc2ncnc3c2cnn3Cc2ccccc2)cc1C` gave ARFGAP1 inhibitor -4, IMP-1 inhibitor 0, ASAP1 GAP inh -6, VIM-2 inhibitor -2, PHOSPHO1 block -7 and Calb FLC -9.
For Cc1nnc(NC(=O)c2ccc(S(=O)(=O)N3CCCCCC3)cc2)o1 the results were ARFGAP1 inhibitor -12, IMP-1 inhibitor -4, ASAP1 GAP inh 10, VIM-2 inhibitor -4, PHOSPHO1 block 63* and Calb FLC 63.
CCN1CCN(Cc2c(O)ccc3c2O/C(=C\C=C\c2ccccc2OC)C3=O)CC1 was read as ARFGAP1 inhibitor -2, IMP-1 inhibitor 28*, ASAP1 GAP inh -16, VIM-2 inhibitor 5, PHOSPHO1 block -11 and Calb FLC -9.
Screening CCCC(C)C(=O)Nc1nc(C)c(-c2csc(Nc3cc(Cl)ccc3C)n2)s1 (stereo unspecified) returned ARFGAP1 inhibitor 13, IMP-1 inhibitor 9.9*, ASAP1 GAP inh 4, VIM-2 inhibitor -2, PHOSPHO1 block 74* and Calb FLC 0.
For Cc1ccc(-c2cn(-c3ccccc3)c3[n+]2CCCS3)cc1 the results were ARFGAP1 inhibitor 1, IMP-1 inhibitor -4, ASAP1 GAP inh -6, VIM-2 inhibitor -4, PHOSPHO1 block 9 and Calb FLC 99*!.
`O=C(NCCc1ccccc1)C1CCCN(c2ncnc3c2nc2n3CCCCC2)C1` (stereo unspecified) gave ARFGAP1 inhibitor -3, IMP-1 inhibitor -5, ASAP1 GAP inh -4, VIM-2 inhibitor -2, PHOSPHO1 block 56 and Calb FLC -3.
Screening CCN(CC)c1ccc(C(=S)N2CCN(c3ccccc3)CC2)cc1 returned ARFGAP1 inhibitor 4, IMP-1 inhibitor -3, ASAP1 GAP inh 7, VIM-2 inhibitor -1, PHOSPHO1 block 74* and Calb FLC 2.
Screening Cc1ccc(Cn2nnc3c(=O)[nH]c(C4CCN(S(=O)(=O)c5ccc(C)cc5)CC4)nc32)cc1 returned ARFGAP1 inhibitor -12, IMP-1 inhibitor 1, ASAP1 GAP inh -2, VIM-2 inhibitor -1, PHOSPHO1 block 14 and Calb FLC 111*.
C[C@@H]1CN([C@H](C)CO)C(=O)CCCn2cc(nn2)CO[C@H]1CN(C)S(=O)(=O)c1ccc(Cl)cc1 was read as ARFGAP1 inhibitor -8 and ASAP1 GAP inh -4.
`COc1ccccc1NC(c1cccnc1)c1ccc2cccnc2c1O` (stereo unspecified) gave ARFGAP1 inhibitor 6, IMP-1 inhibitor 0, ASAP1 GAP inh 0, VIM-2 inhibitor -2, PHOSPHO1 block 63* and Calb FLC 82*.
`COCCCNC(=O)C[C@H]1C[C@@]2(C(=O)OC)C(=C[C@H](C(C)(C)C)O[C@@H]2C)N(CCc2ccc(OC)c(OC)c2)C1=O` gave ARFGAP1 inhibitor 14 and ASAP1 GAP inh -1.
For COc1ccc(CCn2c(=N)c(C(=O)NC3CCCC3)cc3c(=O)n4ccccc4nc32)cc1OC the results were ARFGAP1 inhibitor 6, IMP-1 inhibitor -2, ASAP1 GAP inh 7, VIM-2 inhibitor 10*, PHOSPHO1 block 24 and Calb FLC -4.
